# Source: ChEMBL document CHEMBL1154402, “Antiviral effect of orally administered (-)-beta-D-2-aminopurine dioxolane in woodchucks with chronic woodchuck hepatitis virus infection” (Antimicrob Agents Chemother, 2007)
# Active and inactive are the calls of the source. The rule behind the calls is not given here.
# Key:
# Duck hepatitis B virus [1] = assay: Antiviral activity against Duck hepatitis B virus infected ip dosed ducklings assessed as log reduction of serum viral DNA copies per ml of serum after 10 days
# Duck hepatitis B virus [2] = assay: Antiviral activity against Duck hepatitis B virus experimentally infected ducklings assessed as log reduction of serum viral DNA copies per ml of serum at 40 mg/kg, ip after 10 days; conditions: route intraperitoneal
# Duck hepatitis B virus [3] = assay: Antiviral activity against Duck hepatitis B virus chronically infected ducklings assessed as log reduction of serum viral DNA copies per ml of serum at 20 mg/kg, ip after 10 days; conditions: route intraperitoneal
# [4] = system: Woodchuck hepatitis virus; assay: Antiviral activity against woodchuck hepatitis virus infected woodchucks assessed as log reduction of serum viral DNA per ml of serum after 4 weeks; type: functional
# [5] = system: Woodchuck hepatitis virus; assay: Antiviral activity against woodchuck hepatitis virus chronically infected orally dosed woodchucks assessed as reduction in serum viremia administered once daily for 4 weeks; type: functional, organism-based
# Method in brief: (§1)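 Chronic WHV carriers were stratified into groups of five. They were dosed orally once daily for 4 weeks at 1, 3, 10 or 30 mg/kg/day, or given liquid-diet placebo; drug was dissolved in saline and suspended in diet by syringe. Serum WHV DNA was measured weekly by triplicate dot blot (sensitivity 1.0 x 107 WHVge/ml) or triplicate real-time PCR (1.0 x 103 WHVge/ml) against pWHV8 standards. Log values were compared with pretreatment and placebo by repeated-measures ANOVA with Holm-Sidak tests.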
# [6] = system: Woodchuck hepatitis virus; assay: Antiviral activity against woodchuck hepatitis virus chronically infected in woodchucks M7250 assessed as reduction in anti-WHs antibody levels at 30 mg/kg/day, po after 4 weeks; type: functional, organism-based
# Marmota monax [7] = assay: Toxicity in woodchuck hepatitis virus chronically infected woodchuck assessed as serum sorbitol dehydrogenase level at 30 mg/kg/day, po after 4 weeks; type: organism-based; set-up: route oral; conditions: in vivo, 672 h
# Method in brief: (§2)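 Serum ALT and SDH were measured as hepatocellular injury markers in chronic WHV carriers dosed orally once daily for 4 weeks. Blood was drawn under ketamine (50 mg/kg) and xylazine (5 mg/kg) im anaesthesia before treatment and weekly during treatment.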
# [8] = system: Woodchuck hepatitis virus; assay: Antiviral activity against woodchuck hepatitis virus chronically infected woodchucks assessed as log reduction of serum viral DNA at 10 mg/kg/day, po after 4 weeks; type: functional
# Method in brief: (§3)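 Chronic WHV-carrier adult woodchucks were stratified into groups of five and dosed orally once daily for 4 weeks (saline solution in liquid diet; diet-alone placebo). Serum WHV DNA was measured weekly by dot blot (sensitivity 1.0 x 10^7 WHVge/ml) or by triplicate real-time PCR (sensitivity 1.0 x 10^3 WHVge/ml) against pWHV8 standards. Log values were compared with week 0 and placebo by repeated-measures ANOVA with Holm-Sidak.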
# [9] = Terminal elimination half life in woodchuck hepatitis virus-negative woodchucks at 33.3 mg/kg, iv administered as single dose; type: ADME, organism-based; set-up: dose 33.3 mg/kg, route intravenous; conditions: marmota monax, in vivo, read-out: beta t1/2 (converted)
# Method in brief: (§4)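 Three WHV-negative adult woodchucks got a 33.3 mg/kg iv bolus, with one saline control. After a 4-week washout the same three got 33.3 mg/kg orally. Blood was drawn predose and at 0.25–24 h. Serum APD and DXG were measured by HPLC-UV (LOQ 0.2 µM) and analysed noncompartmentally. AUC0-∞ used the trapezoidal rule, extrapolated by Clast/λz.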
# [10] = Cmax in woodchuck hepatitis virus-negative woodchucks at 33.3 mg/kg, iv administered as single dose; type: ADME, organism-based; set-up: dose 33.3 mg/kg, route intravenous; conditions: marmota monax, in vivo
# Method in brief: as §4
# [11] = system: Woodchuck hepatitis virus; assay: Antiviral activity against woodchuck hepatitis virus chronically infected woodchucks assessed as log reduction of serum viral DNA at 3 mg/kg/day, po after 4 weeks; type: functional
# Method in brief: as §3
# [12] = system: Woodchuck hepatitis virus; assay: Antiviral activity against woodchuck hepatitis virus chronically infected woodchucks assessed as log reduction of serum viral DNA at 30 mg/kg/day, po after 4 weeks; type: functional
# Method in brief: as §3
# [13] = system: Woodchuck hepatitis virus; assay: Antiviral activity against woodchuck hepatitis virus chronically infected in woodchucks assessed as reduction in anti-WHV core antigen antibody levels at 30 mg/kg/day, po after 4 weeks; type: functional, organism-based
# [14] = AUC (0 to infinity) in woodchuck hepatitis virus-negative woodchucks at 33.3 mg/kg, iv administered as single dose; type: ADME, organism-based; set-up: time infinity, dose 33.3 mg/kg, route intravenous; conditions: marmota monax, plasma
# Method in brief: as §4
# [15] = system: Woodchuck hepatitis virus; assay: Antiviral activity against woodchuck hepatitis virus chronically infected woodchucks assessed as reduction of viral DNA replicative intermediates at 1 mg/kg/day, po after 4 weeks; type: functional, organism-based
# Method in brief: (§5)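 Liver biopsies were taken by ultrasound-guided needle under ketamine/xylazine anaesthesia. Timing was 1 week before and at the end of 4 weeks of once-daily oral dosing (1–30 mg/kg/day or placebo diet; five woodchucks per group). Samples were snap-frozen and stored at –70°C. Hepatic WHV DNA replicative intermediates were quantified by Southern blot hybridization and compared with placebo.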
# [16] = system: Woodchuck hepatitis virus; assay: Antiviral activity against woodchuck hepatitis virus chronically infected woodchucks assessed as reduction of viral DNA replicative intermediates at 10 mg/kg/day, po after 4 weeks; type: functional, organism-based
# Method in brief: as §5
# [17] = system: Woodchuck hepatitis virus; assay: Antiviral activity against woodchuck hepatitis virus chronically infected woodchucks assessed as log reduction of viral DNA replicative intermediates at 30 mg/kg/day, po after 4 weeks relative to control; type: functional, organism-based
# Method in brief: as §5
# Rhesus monkey = assay: AUC in po dosed rhesus monkey assessed as serum 9-(beta-D-1,3-dioxolan-4-yl)guanine level; type: ADME, organism-based, Macaca mulatta, Plasma; conditions: in vivo
# [18] = system: Woodchuck hepatitis virus; assay: Antiviral activity against woodchuck hepatitis virus chronically infected in woodchucks M7236 assessed as reduction in anti-WHs antibody levels at 30 mg/kg/day, po after 4 weeks; type: functional, organism-based
# [19] = system: Woodchuck hepatitis virus; assay: Antiviral activity against woodchuck hepatitis virus chronically infected woodchucks assessed as reduction of serum viral DNA at 1 mg/kg/day, po after 4 weeks; type: functional, organism-based
# Method in brief: as §1
# [20] = Terminal elimination half life in orally dosed monkey; type: ADME, organism-based, Macaca mulatta; conditions: rhesus monkey, in vivo, po; read-out: beta t1/2 (converted)
# [21] = Cmax in woodchuck hepatitis virus-negative woodchucks at 33.3 mg/kg, iv administered as single dose followed by dose of 33.3 mg/kg, po after 4 weeks washout period; type: ADME, organism-based; conditions: marmota monax, in vivo
# Method in brief: as §4
# [22] = Terminal elimination half life in woodchuck hepatitis virus-negative woodchucks at 33.3 mg/kg, iv administered as single dose followed by dose of 33.3 mg/kg, po after 4 weeks washout period; type: ADME, organism-based; conditions: marmota monax, in vivo, read-out: beta t1/2 (converted)
# Method in brief: as §4
# [23] = Terminal elimination half life in orally dosed mouse; type: ADME, organism-based; conditions: in vivo, po, read-out: beta t1/2 (converted)
# [24] = AUC (0 to infinity) in woodchuck hepatitis virus-negative woodchucks at 33.3 mg/kg, iv administered as single dose followed by dose of 33.3 mg/kg, po after 4 weeks washout period; type: ADME, organism-based; conditions: marmota monax, plasma
# Method in brief: as §4
# Marmota monax [25] = assay: Toxicity in woodchuck hepatitis virus chronically infected woodchucks assessed as change in body weight administered once daily for 4 weeks; type: organism-based; conditions: in vivo, 672 h
# Marmota monax [26] = assay: Toxicity in woodchuck hepatitis virus chronically infected woodchuck assessed as serum alanine aminotransferase level at 30 mg/kg/day, po after 4 weeks; type: organism-based; set-up: route oral; conditions: in vivo, 672 h
# Method in brief: as §2
# [27] = system: Woodchuck hepatitis virus; assay: Antiviral activity against woodchuck hepatitis virus chronically infected woodchucks assessed as reduction of viral DNA replicative intermediates at 3 mg/kg/day, po after 4 weeks; type: functional, organism-based
# Method in brief: as §5
# [28] = system: Woodchuck hepatitis virus; assay: Antiviral activity against woodchuck hepatitis virus chronically infected in woodchucks assessed as reduction in viral surface antigen level in blood at 30 mg/kg/day, po after 4 weeks; type: functional
# Method in brief: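 Adult woodchucks chronically infected with WHV, in groups of five, got the drug dissolved in isotonic saline and suspended in a semisynthetic liquid diet, by oral dose syringe once daily for 4 weeks. Placebo was diet alone. Serum WHsAg was measured by WHV-specific enzyme immunoassay (optical density units) before, during and after treatment up to week 16.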
smiles,measurement,setting,value
Nc1nc(N)c2ncn([C@H]3CO[C@@H](CO)O3)c2n1 [AMDOXOVIR],Activity,Duck hepatitis B virus [1],Dose-dependent effect
same,Activity,Duck hepatitis B virus [2],0.9
same,Activity,Duck hepatitis B virus [3],0.3
CC(=O)OCC(CCn1cnc2cnc(N)nc21)COC(C)=O [FAMCICLOVIR],Activity,[4],1.4
Nc1ccn([C@H]2C[C@H](O)[C@@H](CO)O2)c(=O)n1 [DOXECITINE],Activity,[4],2
Nc1ncnc2c1ncn2[C@H]1C[C@H](O)[C@@H](CO)O1 [DEOXYADENOSINE],Activity,[4],1.5
CCCCCCCCCCCCCCCCOCCCOP(=O)(O)OCCOCn1cnc2c(=O)[nH]c(N)nc21,Activity,[4],1.4
Cc1cn([C@H]2O[C@@H](CO)[C@H](O)[C@H]2F)c(=O)[nH]c1=O [CLEVUDINE],Activity,[4],8.2
Nc1ncc2ncn([C@H]3CO[C@@H](CO)O3)c2n1,Activity,[5],Dose-dependent effect
same,Activity,[6],inactive
same,Activity,Marmota monax [7],211.5 IU/L
same,Activity,[8],0.7
same,half-life,[9],1.7 h
same,Cmax,[10],112 µM
same,Activity,[11],0.4
same,Activity,[12],1.9
same,Activity,[13],inactive
same,AUC(0-inf),[14],203 µM·h
same,Activity,[15],inactive
same,Activity,[16],inactive
same,Activity,[17],Active
same,%AUC,Rhesus monkey,75%
same,Activity,[18],inactive
same,Activity,[19],inactive
same,half-life,[20],0.5 h
same,Cmax,[21],16.8 µM
same,half-life,[22],3 h
same,half-life,[23],0.3 h
same,AUC(0-inf),[24],49.4 µM·h
same,Activity,Marmota monax [25],Non-toxic
same,Activity,Marmota monax [26],9.5 IU/L
same,Activity,[27],inactive
same,fold change (FC),[28],1.4
